Screening data from PubChem.
This is a sample that favours compounds with a hit; in the whole collection about 9.6% have one here.
L major viab = Leishmania major promastigote growth inhibition | Leishmania major promastigotes, resazurin fluorescence viability | 200,000 tested, 9% active | inhibition, % at 10 µM; in the data active = inhibition above about 50%;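 note: promastigotes grown with compound for 44 hours at 28 °C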
HCT116 bCat-KO = beta-catenin-lacking colon tumor cell growth suppression; 140,000 tested, 1.5% active; viability, % at 10 µM; HCT116 beta-catenin knockout viability, CellTiter-Glo, 60 h; hits give low values; AID 818;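 active = viability at or under a set limit, the compound median less 4 SD, cut at about 6% in these data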;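 note: 0% = Hyamine 1622 control at 20 µM and 100% = untreated cell control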
HCT116 PTEN-null = PTEN-deleted cell growth suppression. 140,000 tested, 1.2% active. HCT116 PTEN-null viability, CellTiter-Glo, 60 h; hits give low values. viability, % at 10 µM;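 active = viability at or below a set limit, 4 SD under the median of all tested compounds, cut at about 3.7% in these data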;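 note: PTEN knockout HCT116 line with beta catenin targeted HCT116 as companion control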
TNAP act hi DEA = increases human TNAP activity under high phosphate acceptor concentration. P05186. activation factor at 20 µM. purified TNAP, CDP-star luminescence, 1 M DEA, 30 min; hits give high values; 0 = EDTA background, 1 = DMSO-only activity. 200,000 tested, under 10 active. AID 1136;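 active = activation factor at least 2 at 20 µM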
Target sequence (P05186 whole entry, looked up): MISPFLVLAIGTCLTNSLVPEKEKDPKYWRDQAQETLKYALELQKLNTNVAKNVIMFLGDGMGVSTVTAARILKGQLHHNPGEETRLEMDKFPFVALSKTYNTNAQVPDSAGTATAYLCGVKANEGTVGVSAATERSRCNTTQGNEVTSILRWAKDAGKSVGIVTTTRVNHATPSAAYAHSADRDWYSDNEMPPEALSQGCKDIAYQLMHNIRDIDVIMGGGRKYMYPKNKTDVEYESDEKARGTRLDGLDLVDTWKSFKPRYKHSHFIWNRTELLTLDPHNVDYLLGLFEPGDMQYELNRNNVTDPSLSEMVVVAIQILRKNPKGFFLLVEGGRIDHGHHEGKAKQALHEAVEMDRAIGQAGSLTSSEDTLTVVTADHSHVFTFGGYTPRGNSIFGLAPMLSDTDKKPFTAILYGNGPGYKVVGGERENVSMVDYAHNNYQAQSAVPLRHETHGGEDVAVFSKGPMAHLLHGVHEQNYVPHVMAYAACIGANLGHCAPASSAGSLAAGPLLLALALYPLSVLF
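system = human TNAP | amount = enzyme diluted 1/800 final | reagent = 100 µM CDP-star substrate | signal = luminescent substrate turnover signal | dosing = one dose, 20 µM | benchmarks = EDTA negative control, DMSO positive control | measure = activation factor | timing = 30 min reaction, room temperature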
TNAP inh hiacc = TNAP (human) inhibition, high acceptor. inhibition, % at 20 µM. P05186. 200,000 tested, 0.03% active. AID 1135. purified TNAP, CDP-star luminescence, 1 M DEA;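 active = over 50% inhibition of tissue-nonspecific alkaline phosphatase at 20 µM in the single-dose screen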;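 note: plate controls were DMSO wells for no effect and EDTA-quenched wells as full inhibition for full effect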
TNAP inh noacc = blocks human TNAP activity with no phosphate acceptor present | P05186 | purified TNAP, CDP-star luminescence, 30 min | inhibition, % at 20 µM | 200,000 tested, 0.26% active;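 active = tissue-nonspecific alkaline phosphatase inhibition above about 50% at 20 µM in the single-dose screen, limit read from the data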;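 note: 0% = DMSO negative control and 100% = EDTA positive control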
Starred values were filed as active, the others as inactive; nt = no result given.

SMILES	L major viab	HCT116 bCat-KO	HCT116 PTEN-null	TNAP act hi DEA	TNAP inh hiacc	TNAP inh noacc
Cc1cccc(N2CCN(C(=O)C3(S(=O)(=O)c4ccc(Cl)cc4)CC3)CC2)c1C	52*	nt	nt	1	-4	6
O=C(/C=C/c1ccccc1)/C=C/c1ccccc1	100*	0.8*	0.7*	1	-4	-13
CCOc1ccc(/C=N/NC(=O)c2ccc(Cn3cc([N+](=O)[O-])cn3)o2)cc1	1	101	97	1	-3	-7
Cc1c(Cl)cccc1NC(=S)N1CCN(Cc2ccc3c(c2)OCO3)CC1	74*	87	84	1	0	-14
O=C(O)c1cc(-c2cccs2)[nH]n1	-8	nt	nt	1.1	-7	83*
CCCCN(C)C(=S)Nc1ccc2nc(N3CCN(CC)CC3)cc(C)c2c1	42	nt	nt	1	-3	-2
COc1ccc(S(N)(=O)=O)cc1C(=O)N1CCCC1	-6	nt	nt	1	1	-2
COc1cc(C(=O)NCC(c2cccnc2)N2CCN(c3ccccc3)CC2)cc(OC)c1OC (centres undefined)	67*	92	81	1.1	-8	-16
CCN1C(=O)/C(=C/c2nc3ccccc3c(=O)n2-c2ccc(C)cc2)c2ccccc21	99*	36	47	0.9	8	16
N#Cc1ccc(CO/N=C/c2ccccc2)cc1	-1	nt	nt	1	0	-7
O=C(Cn1c(=O)oc2cc(S(=O)(=O)N3CCCCCC3)ccc21)NC1CCCCCCC1	-1	89	85	1.1	-9	2
COc1ccc(CNC(=O)C(NC(C)=O)C(=O)Nc2ccc(C(C)C)cc2)cc1 (centres undefined)	6	nt	nt	1.1	-6	-37
Cc1cc(N(C)/N=C/c2ccccc2)nc(-c2ccccc2O)n1	20	nt	nt	1	-3	-8
O=C(Nc1nc(NC(=O)c2ccco2)n(-c2ccccc2)n1)c1ccccc1	100*	7	11	1	0	-9
COc1cccc(/C=N/NC(=O)C(=O)Nc2ccccc2OC(F)(F)C(F)F)c1O	97*	13	12	1	4	-98
Cn1c(-c2ccc(F)cc2)cnc1NCc1ccc(C#N)cc1	92*	96	94	1.1	-6	-8
Cc1ccc(-c2nc(N)sc2-c2ccccc2)cc1C	22	91	104	1	-1	-8
Cn1c(-c2ccc(Br)cc2)cnc1NCc1cccnc1	100*	101	101	1	-4	-12
CC(C)C(=O)N1CCN(c2ccc(NC(=O)c3ccc([N+](=O)[O-])o3)cc2)CC1	99*	nt	nt	1	2	2
COc1ccc(C(C(=O)NC2CCCCC2)N(C(=O)Cc2c[nH]c3ccccc23)c2ccccc2C)cc1OC (centres undefined)	95*	51	50	1	2	-15
O=C1C2C3C=CC(CC3)C2C(=O)N1/N=C/c1c(O)ccc2ccccc12 (centres undefined)	-5	nt	nt	1	0	-17
Cc1cc(C)nc(NC(=O)c2ccc([N+](=O)[O-])o2)n1	56*	4.2*	4	1	4	-6
CC(C)Cn1c(=O)c(C(=O)N/N=C/c2cccc(F)c2)c(O)c2ccccc21	70*	67	60	1	-2	3
Cc1ccccc1C(=O)N/N=C1\SCC(=O)N1Cc1ccco1	-3	nt	nt	1	0	-5
CCOC(=O)c1c(C)c(-c2ccccc2)n(CC(=O)NCCC(C)C)c1C	-7	87	83	1	-1	-14
SMILES	L major viab	HCT116 bCat-KO	HCT116 PTEN-null	TNAP act hi DEA	TNAP inh hiacc	TNAP inh noacc
C=CCn1cc(C(=O)OCC)c(=O)c2ccc(F)cc21	2	nt	nt	1	-2	-8
CCOC(=O)CSc1nc(C)nc2c1sc1nc(C)c(C(C)=O)c(-c3ccc(OC)cc3)c12	85*	77	76	1	-4	-7
CC1=CC(=O)C(C(C)C)=C/C1=N\OC(=O)c1cccc2nc(C)oc12	96*	13	6	1	4	5
O=C(NCc1ccccc1)NC1CCS(=O)(=O)C1 (centres undefined)	6	nt	nt	1	-3	-5
CC(C)CNc1nnnc2c1sc1nc(N3CCOCC3)c3c(c12)CC(C)(C)SC3	35	45	41	1	0	4
[O-]/C(=C(\C(=S)Nc1cccc2ccccc12)[n+]1cccc(CO)c1)c1ccc(Cl)s1	11	nt	nt	1	4	3
CCOc1ccccc1C(=O)Nc1nnc(SCC(=O)Nc2cc(C)on2)s1	-10	nt	nt	1	2	3
Cc1ccc(C2C3=C(CCCC3=O)N=C3c4ccccc4C(=O)C32)cc1 (centres undefined)	67*	83	75	0.9	8	7
Cc1cccc(C(=O)NNC(=O)c2ccco2)c1	0	96	103	1	-1	-33
CCOC(=O)N1CCN(C(=O)c2ccccc2NC(=O)c2ccc(C(C)(C)C)cc2)CC1	74*	96	88	1	-1	-3
COc1cccc(OCCCCCN2CCOCC2)c1	99*	98	102	1.1	-6	-13
CC1=NN(C(=O)CSCc2ccccc2)C(O)(c2ccc(F)cc2)C1 (centres undefined)	99*	nt	nt	1	-2	-55
CCOC(=O)Cc1csc(NC(=S)NC(=O)c2ccc(C)cc2)n1	6	97	104	0.9	6	15
N=c1c2ccccc2nnn1-c1cccc(C(F)(F)F)c1	-1	nt	nt	1	0	-10
C=CCn1c(COc2cccc(C)c2)nnc1SCC(=O)c1c[nH]c2c(CC)cccc12	-5	93	95	1	-2	-13
CC(=O)Nc1nc(NC(=O)/C=C/c2ccccc2)n(-c2ccccc2)n1	95*	26	19	1	-3	-3
CN(Cc1cccs1)C(=O)Cn1cnc2ccccc2c1=O	-4	nt	nt	1	0	28
O=C(Nc1ccon1)c1csc2c1CCCC2	78*	84	97	1	-1	-10
CC(C)CCN1CCN(Cc2nc(-c3ccccc3)cs2)CC1CCO (centres undefined)	85*	nt	nt	1.1	-5	-8
O=C(CSc1cccs1)Nc1ccc2ccccc2c1	0	79	84	1	-5	-5
CN(C)CC/C=C1/c2ccccc2Sc2c(O)cc(Cl)cc21	98*	14	20	1	-2	-1
Cc1cccc(N(CC(=O)NCc2ccco2)C(=O)CCC(=O)Nc2ccccn2)c1	16	94	81	1.1	-5	-7
